Experimental data: PMC4797071 (ACS chemical neuroscience, 2015)

How the values were obtained:
[1] = biological target: T1, Aβ(1–40) (Homo sapiens, UniProt P05067); assay: Aβ aggregate growth kinetics by dynamic light scattering; format: biochemical; conditions: method not specified
Method in brief: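 Aβ(1–40) relyophilized from 50% ACN and stored as a urea/glycine stock; thawed, sonicated 2 min and diluted into PBSA. 140 µM Aβ alone or with 14 µM peptide, 0.45 µm filtered into a cuvette held at 37 °C. 488 nm laser; intensity at 90° recorded over 10 h and normalized to total mass concentration; z-averaged hydrodynamic diameter from the autocorrelation function by cumulants.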

[2] = tested on: primary cortical neuronal cells; assay: Aβ induced toxicity, MTS assay with primary neuronal cultures; format: cell-based, mice; conditions: for protection from Aβ toxicity at 10 µM peptide: 10 µM Aβ(1–42), MTS, Aβ alone ~35% cell viability
Method in brief: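 Cortical neurons from E15.5 mouse embryos, matured in neurobasal medium. Aβ(1–42) at 1 mg/mL in PBS, diluted to 10 µM with or without test peptide or mutant TTR at varying doses. Added at 6 DIV alongside vehicle and controls. At 8 DIV, MTS reagent for 2–3 h, absorbance 490 nm. Significance versus vehicle and versus Aβ set at p < 0.05.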

[3] = Peptide self-assembly by photoinduced cross-linking; format: physicochemical; conditions: peptide 36 µM, not cross-linked, boiled, denaturing gel, silver staining
Method in brief: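 Peptides at 36 µM in PBSA, 1 h at 37 °C, then photo-cross-linked (PICUP) and heated 95 °C for 5 min. Non-cross-linked samples boiled for comparison. Separated on 10–20% Tris-Tricine gel; silver stained.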

[4] = Peptide self-association by light scattering; format: physicochemical; conditions: peptide alone 80 µM, 37 °C, after 1 h of incubation; data not shown
[5] = biological target: T1, Aβ(1–40); assay: Thioflavin T; format: biochemical; conditions: 28 µM Aβ, 2.8 µM peptide or protein, 37 °C, 1, 5, 24, 48 h
Method in brief: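 Aβ(1–40) urea/glycine stock diluted into PBSA; 28 µM alone or with 2.8 µM peptide or mutant TTR, incubated at 37 °C. At 1, 5, 24 and 48 h, aliquots diluted 14-fold into 10 µM ThT in PBSA. Excitation 440 nm, emission 460–500 nm; intensity at 480 nm used. Three serial spectra averaged, ThT-in-PBSA background subtracted; some samples from two independent experiments.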

T1 sequence (P05067 672-711 limits assumed): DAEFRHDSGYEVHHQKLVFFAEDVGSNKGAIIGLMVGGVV

Substance	effect on Aβ aggregation (summary statement) [1]	inhibition of Aβ toxicity (summary statement) ([2]; summary, concentration not given)	protection from Aβ toxicity at 10 µM peptide [2]	bands in the absence of cross-linker [3]	light scattered above background (self-association) [4]	effect on ThT fluorescence increase up to 48 h [5]
SKV^DPPTIAALLSPYSYSQ [LG2]	nor did they affect Aβ aggregation	nor did they affect Aβ aggregation or inhibit Aβ toxicity				
SKV^DPPTIAALLSPYSYSQ (head to tail) [CG2]			no protective effect			
SKVVT^DPPRYTIAALLSPYSYSQ [LG3]			no protective effect	~ 5 kDa	did not scatter light above background	at most a minor inhibitory effect
